Legend:
OVCAR-3 cells = experiment: Subcellular distribution of 125I-labeled reagents; type: cell-based, human; details: for ^125I in cytoplasm, 24 hours / ^125I in nucleus, 24 hours: 1 h incubation then 24 h in fresh nonradioactive medium; for ^125I in cytoplasm, 1 hour / ^125I in nucleus, 1 hour: 1 h incubation, 55.5 kBq/mL
Method in brief: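 OVCAR-3 cells were kept in RPMI-1640 with insulin, 2 mM L-glutamine and 20% FBS and expanded as intraperitoneal xenografts in athymic nude mice. Cells in six T150 flasks attached overnight, then were exposed 1 h to ¹²⁵I compound (55.5 kBq/mL). Three flasks were processed immediately and three after 24 h in fresh medium. Cells were trypsinized, counted, fractionated into nuclear/cytoplasmic compartments and gamma-counted.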

[1] = Chemical hydrolysis of cycloSal phosphate triesters in phosphate buffer; type: physicochemical; details: phosphate buffer 50 mM, pH 7.3, 37°C, ~15% acetonitrile
[2] = tested on: LS 174T and OVCAR-3 cancer cell lines; experiment: Uptake kinetics, cell-associated activity after 3 h; type: cell-based, human; details: after 3 h incubation
Method in brief: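 Cells were plated at 2×10⁵/well in 6-well plates in 3 mL growth medium: OVCAR-3 in RPMI-1640 with 20% FBS, LS 174T in EMEM with 10% FBS. After 24 h, radiolabeled compound (~13.6–46.9 kBq/mL) was added at staggered times, up to 360 min, in triplicate. Medium was gamma-counted for radioactive concentration. Cells were washed twice with ice-cold PBS, trypsinized and gamma-counted for cell-associated activity.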

[3] = Solubility in aqueous media; details: aqueous media / water

O=c1[nH]c(=O)n([C@H]2C[C@H](O)[C@@H](COP3(=O)OCc4ccccc4O3)O2)cc1[125I] (stereo partly drawn) [6b, 5-[^125I]-Iodo-5′-O-cycloSaligenyl-2′-deoxyuridine Monophosphate]
^125I in cytoplasm, 24 hours (OVCAR-3 cells): 7.3 (1.0) cpm/10^3 cells (std dev) | ^125I in nucleus, 24 hours (OVCAR-3 cells): 39.4 (5.8) cpm/10^3 cells (std dev) | ^125I in cytoplasm, 1 hour (OVCAR-3 cells): 20.2 (3.2) cpm/10^3 cells (std dev) | ^125I in nucleus, 1 hour (OVCAR-3 cells): 5.7 (1.6) cpm/10^3 cells (std dev)

Cc1cccc2c1OP(=O)(OC[C@H]1O[C@@H](n3cc([125I])c(=O)[nH]c3=O)C[C@@H]1O)OC2 (stereo partly drawn) [7b, 5-[^125I]-Iodo-5′-O-cyclo(3-methylSaligenyl)-2′-deoxyuridine Monophosphate]
^125I in cytoplasm, 24 hours (OVCAR-3 cells): 1.6 (0.5) cpm/10^3 cells (std dev) | ^125I in nucleus, 24 hours (OVCAR-3 cells): 25.9 (7.1) cpm/10^3 cells (std dev) | ^125I in cytoplasm, 1 hour (OVCAR-3 cells): 11.7 (1.7) cpm/10^3 cells (std dev) | ^125I in nucleus, 1 hour (OVCAR-3 cells): 4.5 (1.0) cpm/10^3 cells (std dev)

CC(C)(C)c1cc(C(C)(C)C)c2c(c1F)COP(=O)(OC[C@H]1O[C@@H](n3cc(I)c(=O)[nH]c3=O)C[C@@H]1O)O2 (stereo partly drawn) [8-fast, 5-Iodo-5′-O-[cyclo-3,5-di-(tert-butyl)-6-fluoroSaligenyl]-2′-deoxyuridine Monophosphate]
k (rate of hydrolysis) [1]: 0.000241 min⁻¹

CC(C)(C)c1cc(C(C)(C)C)c2c(c1F)COP(=O)(OC[C@H]1O[C@@H](n3cc(I)c(=O)[nH]c3=O)C[C@@H]1O)O2 (stereo partly drawn) [8-slow, 5-Iodo-5′-O-[cyclo-3,5-di-(tert-butyl)-6-fluoroSaligenyl]-2′-deoxyuridine Monophosphate]
k (rate of hydrolysis) [1]: 0.000188 min⁻¹

CC(C)(C)c1cc(C(C)(C)C)c2c(c1F)COP(=O)(OC[C@H]1O[C@@H](n3cc([125I])c(=O)[nH]c3=O)C[C@@H]1O)O2 (stereo partly drawn) [8b, 5-[^125I]-Iodo-5′-O-[cyclo-3,5-di-(tert-butyl)-6-fluoroSaligenyl]-2′-deoxyuridine Monophosphate]
^125I in cytoplasm, 24 hours (OVCAR-3 cells): 3.2 (0.01) cpm/10^3 cells (std dev) | ^125I in nucleus, 24 hours (OVCAR-3 cells): 92.2 (5.0) cpm/10^3 cells (std dev) | ^125I in cytoplasm, 1 hour (OVCAR-3 cells): 88.3 (5.4) cpm/10^3 cells (std dev) | ^125I in nucleus, 1 hour (OVCAR-3 cells): 7.9 (0.4) cpm/10^3 cells (std dev) | retained radioactivity, more than 6b (OVCAR-3 cells; OVCAR-3, 24 h): > 230% | retained radioactivity, more than 7b (OVCAR-3 cells; OVCAR-3, 24 h): ~ 360%

CC(C)(C)c1cc(C(C)(C)C)c2c(c1F)COP(=O)(OC[C@H]1O[C@@H](n3cc([125I])c(=O)[nH]c3=O)C[C@@H]1O)O2 (stereo partly drawn) [8b-fast, 5-[^125I]-Iodo-5′-O-[cyclo-3,5-di-(tert-butyl)-6-fluoroSaligenyl]-2′-deoxyuridine Monophosphate]
cell associated activity relative to the corresponding 6b diastereomer [2]: > 110 × | cell associated activity relative to the corresponding 7b diastereomer [2]: > 20 ×

O=c1[nH]c(=O)n([C@H]2C[C@H](OP3(=O)OCc4ccccc4O3)[C@@H](COP3(=O)OCc4ccccc4O3)O2)cc1[125I] (stereo partly drawn) [9b]
^125I in cytoplasm, 24 hours (OVCAR-3 cells): 37.3 (10.0) cpm/10^3 cells (std dev) | ^125I in nucleus, 24 hours (OVCAR-3 cells): 18.1 (3.9) cpm/10^3 cells (std dev) | ^125I in cytoplasm, 1 hour (OVCAR-3 cells): 97.6 (10.0) cpm/10^3 cells (std dev) | ^125I in nucleus, 1 hour (OVCAR-3 cells): 6.4 (0.5) cpm/10^3 cells (std dev)

Cc1cccc2c1OP(=O)(OC[C@H]1O[C@@H](n3cc([125I])c(=O)[nH]c3=O)C[C@@H]1OP1(=O)OCc3cccc(C)c3O1)OC2 (stereo partly drawn) [10b]
^125I in cytoplasm, 24 hours (OVCAR-3 cells): 13.4 (3.3) cpm/10^3 cells (std dev) | ^125I in nucleus, 24 hours (OVCAR-3 cells): 24.5 (5.4) cpm/10^3 cells (std dev) | ^125I in cytoplasm, 1 hour (OVCAR-3 cells): 97.1 (14.6) cpm/10^3 cells (std dev) | ^125I in nucleus, 1 hour (OVCAR-3 cells): 6.0 (0.9) cpm/10^3 cells (std dev)

O=c1[nH]c(=O)n([C@H]2C[C@H](OP3(=O)OCc4ccccc4O3)[C@@H](CO)O2)cc1I (stereo partly drawn) [12-fast, 5-Iodo-3′-O-cycloSaligenyl-2′-deoxyuridine Monophosphate]
k (rate of hydrolysis) [1]: 0.00205 min⁻¹

O=c1[nH]c(=O)n([C@H]2C[C@H](OP3(=O)OCc4ccccc4O3)[C@@H](CO)O2)cc1I (stereo partly drawn) [12-slow, 5-Iodo-3′-O-cycloSaligenyl-2′-deoxyuridine Monophosphate]
k (rate of hydrolysis) [1]: 0.00164 min⁻¹

O=c1[nH]c(=O)n([C@H]2C[C@H](OP3(=O)OCc4ccccc4O3)[C@@H](CO)O2)cc1[125I] (stereo partly drawn) [12b, 5-[^125I]-Iodo-3′-O-cycloSaligenyl-2′-deoxyuridine Monophosphate]
^125I in cytoplasm, 24 hours (OVCAR-3 cells): 2.7 (0.3) cpm/10^3 cells (std dev) | ^125I in nucleus, 24 hours (OVCAR-3 cells): 30.2 (5.3) cpm/10^3 cells (std dev) | ^125I in cytoplasm, 1 hour (OVCAR-3 cells): 7.2 (0.7) cpm/10^3 cells (std dev) | ^125I in nucleus, 1 hour (OVCAR-3 cells): 2.1 (0.2) cpm/10^3 cells (std dev)

Cc1cccc2c1OP(=O)(O[C@H]1C[C@H](n3cc(I)c(=O)[nH]c3=O)O[C@@H]1CO)OC2 (stereo partly drawn) [13-fast, 5 - Iodo-3′-O-cyclo(3-methylSaligenyl)-2′-deoxyuridine Monophosphate]
k (rate of hydrolysis) [1]: 0.000946 min⁻¹

Cc1cccc2c1OP(=O)(O[C@H]1C[C@H](n3cc(I)c(=O)[nH]c3=O)O[C@@H]1CO)OC2 (stereo partly drawn) [13-slow, 5 - Iodo-3′-O-cyclo(3-methylSaligenyl)-2′-deoxyuridine Monophosphate]
k (rate of hydrolysis) [1]: 0.000813 min⁻¹

Cc1cccc2c1OP(=O)(O[C@H]1C[C@H](n3cc([125I])c(=O)[nH]c3=O)O[C@@H]1CO)OC2 (stereo partly drawn) [13b, 5-[^125I]-Iodo-3′-O-cyclo(3-methylSaligenyl)-2′-deoxyuridine Monophosphate]
^125I in cytoplasm, 24 hours (OVCAR-3 cells): 1.4 (0.3) cpm/10^3 cells (std dev) | ^125I in nucleus, 24 hours (OVCAR-3 cells): 15.7 (2.2) cpm/10^3 cells (std dev) | ^125I in cytoplasm, 1 hour (OVCAR-3 cells): 6.2 (0.6) cpm/10^3 cells (std dev) | ^125I in nucleus, 1 hour (OVCAR-3 cells): 2.0 (0.2) cpm/10^3 cells (std dev)

CC(C)(C)c1cc(C(C)(C)C)c2c(c1F)COP(=O)(O[C@H]1C[C@H](n3cc(I)c(=O)[nH]c3=O)O[C@@H]1CO)O2 (stereo partly drawn) [14-fast, 5-Iodo-3′-O-[cyclo-3,5-di-(tert-butyl)-6-fluoroSaligenyl]-2′-deoxyuridine Monophosphate]
k (rate of hydrolysis) [1]: 0.000766 min⁻¹

CC(C)(C)c1cc(C(C)(C)C)c2c(c1F)COP(=O)(O[C@H]1C[C@H](n3cc(I)c(=O)[nH]c3=O)O[C@@H]1CO)O2 (stereo partly drawn) [14-slow, 5-Iodo-3′-O-[cyclo-3,5-di-(tert-butyl)-6-fluoroSaligenyl]-2′-deoxyuridine Monophosphate]
k (rate of hydrolysis) [1]: 0.000667 min⁻¹

CC(C)(C)c1cc(C(C)(C)C)c2c(c1F)COP(=O)(O[C@H]1C[C@H](n3cc([125I])c(=O)[nH]c3=O)O[C@@H]1CO)O2 (stereo partly drawn) [14b, 5-[^125I]-Iodo-3′-O-(cyclo-3,5-di-(tert-butyl)-6-fluoroSaligenyl)-2′-deoxyuridine Monophosphate]
^125I in cytoplasm, 24 hours (OVCAR-3 cells): 2.7 (0.4) cpm/10^3 cells (std dev) | ^125I in nucleus, 24 hours (OVCAR-3 cells): 66.7 (8.4) cpm/10^3 cells (std dev) | ^125I in cytoplasm, 1 hour (OVCAR-3 cells): 62.5 (4.3) cpm/10^3 cells (std dev) | ^125I in nucleus, 1 hour (OVCAR-3 cells): 4.3 (0.3) cpm/10^3 cells (std dev)

CC(C)(C)c1cc(C(C)(C)C)c2c(c1F)COP(=O)(OC[C@H]1O[C@@H](n3cc(I)c(=O)[nH]c3=O)C[C@@H]1F)O2 (stereo partly drawn) [24-fast, 5-Iodo-5′-O-[cyclo-3,5-Di-(tert-butyl)-6-fluoroSaligenyl]-3′-fluoro-2′,3′-dideoxyuridine Monophosphate]
k (rate of hydrolysis) [1]: 0.000292 min⁻¹

CC(C)(C)c1cc(C(C)(C)C)c2c(c1F)COP(=O)(OC[C@H]1O[C@@H](n3cc(I)c(=O)[nH]c3=O)C[C@@H]1F)O2 (stereo partly drawn) [24-slow, 5-Iodo-5′-O-[cyclo-3,5-Di-(tert-butyl)-6-fluoroSaligenyl]-3′-fluoro-2′,3′-dideoxyuridine Monophosphate]
k (rate of hydrolysis) [1]: 0.000222 min⁻¹

CC(C)(C)c1cc(C(C)(C)C)c2c(c1F)COP(=O)(OC[C@H]1O[C@@H](n3cc([125I])c(=O)[nH]c3=O)C[C@@H]1F)O2 (stereo partly drawn) [24b, 5-[^125I]-Iodo-5′-O-[cyclo-3,5-Di-(tert-butyl)-6-fluoroSaligenyl]-3′-fluoro-2′,3′-dideoxyuridine]
solubility [3]: low solubility

CC(C)(C)c1cc(C(C)(C)C)c2c(c1F)COP(=O)(OC[C@H]1O[C@@H](n3cc([125I])c(=O)[nH]c3=O)C[C@@H]1F)O2 (stereo partly drawn) [24b-fast, 5-[^125I]-Iodo-5′-O-[cyclo-3,5-Di-(tert-butyl)-6-fluoroSaligenyl]-3′-fluoro-2′,3′-dideoxyuridine]
k (rate of hydrolysis) [1]: 0.000301 min⁻¹

CC(C)(C)c1cc(C(C)(C)C)c2c(c1F)COP(=O)(OC[C@H]1O[C@@H](n3cc(I)c(=O)[nH]c3=O)C[C@@H]1O)O2 (stereo partly drawn) [compound 8, 5-Iodo-5′-O-[cyclo-3,5-di-(tert-butyl)-6-fluoroSaligenyl]-2′-deoxyuridine Monophosphate]
solubility [3]: lower water solubility

CC(C)(C)c1cc(C(C)(C)C)c2c(c1F)COP(=O)(O[C@H]1C[C@H](n3cc(I)c(=O)[nH]c3=O)O[C@@H]1CO)O2 (stereo partly drawn) [compound 14, 5-Iodo-3′-O-[cyclo-3,5-di-(tert-butyl)-6-fluoroSaligenyl]-2′-deoxyuridine Monophosphate]
solubility [3]: lower water solubility

CC(C)(C)c1cc(C(C)(C)C)c2c(c1F)COP(=O)(OC[C@H]1O[C@@H](n3cc(I)c(=O)[nH]c3=O)C[C@@H]1F)O2 (stereo partly drawn) [compound 24, 5-Iodo-5′-O-[cyclo-3,5-Di-(tert-butyl)-6-fluoroSaligenyl]-3′-fluoro-2′,3′-dideoxyuridine Monophosphate]
solubility [3]: lower water solubility

From paper PMC3328401 (Journal of Medicinal Chemistry, 2012)
